From PubChem BioAssay
MC4R antag cAMP: antagonists of human melanocortin 4 receptor (MC4R); P32245; inhibition, % at 6.5 µM; AID 540295; hit rate 0.48% among 360,000; MC4R-expressing cells, MTII-stimulated cAMP, LANCE TR-FRET;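 active = inhibition above its plate's cutoff, the mean of tested wells on that plate plus 3 SD, cut at about 29% in these data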
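System: U2OS cells stably expressing human melanocortin 4 receptor (MC4R). Reagent: Melanotan II challenge after compound preincubation. Doses: 6.5 µM. Times: 30-min compound, 1-h challenge, 1-h detection, room temperature. Measured by: TR-FRET with Eu-cAMP and labeled anti-cAMP, 671 nm. Replicates: singlicate.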
HTR5A inv ctr: inverse agonist of human HTR5A in OPRM1-OPRD1 counter-screen; P47898; HTR5A cell line, luminescence, inverse agonism; inhibition, % at 9.3 µM; hit rate 0.083% among 340,000; AID 504634; in the data active = inhibition mostly above about 23%, no sharp cut-off; inactive = mostly below about 18%
Target sequence (P47898 whole entry, looked up): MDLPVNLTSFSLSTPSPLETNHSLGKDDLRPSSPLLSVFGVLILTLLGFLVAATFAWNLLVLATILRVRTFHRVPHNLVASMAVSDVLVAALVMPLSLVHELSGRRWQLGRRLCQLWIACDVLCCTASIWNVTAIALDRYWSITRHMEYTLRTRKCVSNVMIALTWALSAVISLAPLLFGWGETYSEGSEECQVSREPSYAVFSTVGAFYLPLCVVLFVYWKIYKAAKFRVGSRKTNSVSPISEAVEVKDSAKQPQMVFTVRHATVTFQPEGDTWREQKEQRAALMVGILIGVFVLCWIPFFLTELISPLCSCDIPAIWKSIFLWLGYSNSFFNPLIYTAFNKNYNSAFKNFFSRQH
HTR5A ag: HTR5A agonism, opioid heterodimer counter-screen. P47898. HTR5A agonist assay, luminescence, cell-based. activation, % at 9.3 µM. hit rate 0.61% among 340,000. AID 504692; in the data active = activation mostly above about 9.5%, no sharp cut-off; inactive = mostly below about 7.6%
OPRM1-OPRD1 ag: agonists of human mu-delta opioid receptor heterodimerization | cells, OPRM1-OPRD1 heterodimerization, luminescence | activation, % at 9.3 µM | hit rate 0.3% among 340,000 | P35372+P41143; in the data active = activation above about 18%
OPRM1-OPRD1 inv: mu-delta opioid heterodimer inverse agonism; inhibition, % at 9.3 µM; cell-based MOR-DOR heterodimer luminescence; AID 504357; hit rate 0.21% among 340,000; in the data active = inhibition above about 22%, passing the limit was not always enough
MC4R ag barr: agonists of human melanocortin 4 receptor (MC4R) beta-arrestin; U2OS MC4R beta-arrestin complementation, luminescence; percent of melanotan II response, DMSO zero; activation, % at 8.9 µM; hit rate 0.98% among 360,000; AID 540308; P32245;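 active = activation above a per-plate cutoff, the mean activation of sample wells on that plate plus 3 SD, cut at about 8% in these data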
MC4R barr ag: human MC4R beta-arrestin agonism confirmation; shares compounds with MC4R ag barr; U2OS MC4R beta-arrestin recruitment, luminescence; scaled DMSO 0%, Melanotan II 100%; hit rate 31% among 2,400; AID 602192; activation, % at 8.9 µM;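 active = mean activation across replicates above the hit cutoff set in the earlier primary screen, cut at about 8% in these data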
MOR DOR agonist: counter-screen for MC4R agonists: agonists of mu-delta opioid heterodimer; shares compounds with MC4R ag barr; U2OS PathHunter beta-arrestin, beta-gal luminescence; percent of deltorphin B response, DMSO zero; activation, % at 9.2 µM; hit rate 5.8% among 2,400; AID 602194;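 active = mean activation across replicates exceeds the hit threshold derived in the earlier primary screen, cut at about 18% in these data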
Numbers stand for hits; – = inactive; · = no result given. Hits are enriched below; roughly 2.4% of the tested compounds scored in any of these assays.

SMILES	MC4R antag cAMP	HTR5A inv ctr	HTR5A ag	OPRM1-OPRD1 ag	OPRM1-OPRD1 inv	MC4R ag barr	MC4R barr ag	MOR DOR agonist
CCC(C(=O)NC(C)(C)C)N(Cc1ccco1)C(=O)CNS(=O)(=O)c1ccc(OC)cc1 (stereo unspecified)	–	–	–	–	–	–	·	·
C=C(C)COc1ccc(-c2nc(N)nc(C)c2Oc2ccccc2OC)c(O)c1	–	–	–	–	–	–	·	·
COc1ccc(-c2cnc3c(NC=O)cc(-c4cc(OC)c(OC)c(OC)c4)cn23)cc1OC	–	·	·	·	·	30	13	–
CC(C)CC(N)c1csc(NC(=O)Nc2ccccc2Cc2ccccc2)n1 (stereo unspecified)	–	·	·	·	·	–	·	·
Nn1c(COc2ccccc2F)nnc1SCC(=O)NC1CCS(=O)(=O)C1 (stereo unspecified)	–	–	–	–	–	–	·	·
CCOc1cc(NC(=O)c2ccco2)c(OCC)cc1NC(=O)c1cc(OC)c(OC)c(OC)c1	–	–	–	–	–	13	–	53
Cc1cc(C)c(C#N)c(SCC(=O)Nc2nnc(-c3ccccc3)s2)n1	–	–	–	–	–	16	–	–
O=C(CSc1ncnc2c1oc1ccccc12)Nc1cccc(Cl)c1	–	–	–	–	–	13	–	–
NC(c1csc(Nc2ccc(C(=O)c3ccccc3)cc2)n1)C1CCCCC1 (stereo unspecified)	–	·	·	·	·	11	23	25
CCn1c(SCC(=O)Nc2ccc(NC(=O)c3ccco3)c(OC)c2)nc2ccccc2c1=O	–	–	–	–	–	18	–	–
S=C(NCCCCN(Cc1ccc(Cl)cc1)c1ccc(Br)cn1)NCCCc1cnc[nH]1	–	·	·	·	·	10	11	–
Cc1ncc(CO)c(/C=N/NC(=O)c2cc3c(s2)CCCC3)c1O	–	–	–	–	–	–	·	·
Cc1onc(-c2ccccc2)c1C(=O)OCC(=O)N1CCCCC1	–	·	·	·	·	–	·	·
O=C(Nc1ccc2c(c1)OCO2)c1cc2n(n1)C(C(F)(F)F)CC(c1ccccc1)N2 (stereo unspecified)	–	–	–	–	–	15	–	–
CCCCN(CC)Cc1c(O)ccc2c3c(c(=O)oc12)CCC3	–	–	–	–	–	–	·	·
CN(c1ccccc1)c1ccc(/C=C/[N+](=O)[O-])cc1	–	–	–	–	–	–	·	·
O=C(Nc1ccnc(-c2ccncc2)n1)c1ccc(Cl)cc1	–	–	–	–	–	–	·	·
CC(C)CN(C(=O)COC(=O)CNC(=O)c1ccccc1F)c1c(N)n(Cc2ccccc2)c(=O)[nH]c1=O	–	–	–	–	–	–	·	·
COCc1c(C(=O)OCC(=O)NCCc2ccc(S(N)(=O)=O)cc2)oc2ccccc12	–	–	–	–	–	–	·	·
CCOC(=O)c1[nH]c2ccc(Cl)cc2c1NC(=O)/C=C/c1ccc2c(c1)OCO2	–	–	–	–	–	38	–	–
CCCc1nnc(NC(=S)Nc2ccccc2)s1	–	–	–	–	–	–	·	·
Cn1cc(/C=C2\SC(=O)N(c3ccccc3)C2=O)c2ccccc21	–	–	–	–	–	15	–	–
COc1cc(NC(=O)c2ccc(Cl)cc2Cl)ccc1NC(=O)c1cccs1	–	–	–	–	–	21	–	–
O=C(CCc1ccc(S(=O)(=O)N2CCOCC2)cc1)Nc1ccc(F)cc1[N+](=O)[O-]	–	–	–	–	–	–	·	·
NC(c1csc(Nc2cc(Oc3ccccc3)ncn2)n1)C1CCCCC1 (stereo unspecified)	–	·	·	·	·	10	28	20
